Key:
Caenorhabditis elegans = test: Antiparasitic activity against Caenorhabditis elegans assessed as inhibition of parasite motility at 100 uM after 17.5 hrs by motility assay relative to control; format: functional
Outline: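 About 80 synchronized L4 worms per well in K buffer with 0.015% BSA. Motility was first recorded for 30 min to set 100%. Compound was then added at 100 µM in 1% DMSO, and motility was tracked automatically for 17.5 h. Mean motility at the final time was compared with 1% DMSO control wells. Eight replicates.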

[1] = test system: Trypanosoma brucei brucei; test: Antitrypanosomal activity against Trypanosoma brucei brucei 427 assessed as parasite death after 24 hrs by PI-staining based flow cytometry analysis; format: functional, organism-based; settings: Trypanosoma brucei, 427, 24 h
Outline: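 Bloodstream-form T. b. brucei 427, cell line 449, carrying a redox biosensor, grown in HMI-9 with 10% FBS at 37 °C and 5% CO2. Exponential-phase cells at 5 x 10^5/mL were exposed to compound for 24 h; the control was 1% DMSO. Cells were then diluted into PBS with 1% glucose (pH 7.4) and propidium iodide, and analysed by flow cytometry (ex 488 nm). Viability was expressed as % of DMSO-control cell number.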

[2] = Selectivity index, ratio of EC50 for mouse J774 cells to EC50 for antitrypanosomal activity against Trypanosoma brucei brucei 427; format: toxicity; settings: read-out: Ratio EC50
J774 = test: Cytotoxicity against mouse J774 cells assessed as reduction in cell viability after 24 hrs by WST-1 assay; format: cell-based; settings: J774, 24 h
Outline: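 Mouse J774 macrophages grown in DMEM with 10% FCS at 37 °C and 5% CO2. Viability was read with WST-1 at 6 concentrations, in triplicate, and expressed relative to the DMSO-treated control.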

[3] = molecular target: T1, Thioredoxin glutathione reductase (Echinococcus granulosus) (UniProt Q869D7); test: Inhibition of wild type recombinant Echinococcus granulosus TGR at 50 uM preincubated for NADPH followed by compound addition and measured after 3 mins by spectrophotometric analysis relative to control
T1 sequence (whole entry): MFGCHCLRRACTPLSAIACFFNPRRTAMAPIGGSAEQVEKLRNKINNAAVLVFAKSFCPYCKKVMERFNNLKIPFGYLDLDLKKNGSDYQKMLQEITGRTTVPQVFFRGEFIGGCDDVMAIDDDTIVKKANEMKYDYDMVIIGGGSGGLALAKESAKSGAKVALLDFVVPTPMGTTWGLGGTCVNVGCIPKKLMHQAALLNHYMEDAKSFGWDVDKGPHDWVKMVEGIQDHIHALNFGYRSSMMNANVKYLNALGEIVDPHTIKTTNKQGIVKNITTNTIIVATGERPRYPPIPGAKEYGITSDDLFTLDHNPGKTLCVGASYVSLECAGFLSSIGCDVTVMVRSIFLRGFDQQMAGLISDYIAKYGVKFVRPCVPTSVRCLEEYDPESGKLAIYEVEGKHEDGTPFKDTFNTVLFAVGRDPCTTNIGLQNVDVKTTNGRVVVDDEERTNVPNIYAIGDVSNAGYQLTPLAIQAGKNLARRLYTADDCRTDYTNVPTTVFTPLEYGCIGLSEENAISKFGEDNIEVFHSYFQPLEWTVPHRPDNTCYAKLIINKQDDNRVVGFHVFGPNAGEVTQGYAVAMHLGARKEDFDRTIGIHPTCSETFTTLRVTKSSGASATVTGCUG
Outline: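 Recombinant wild-type E. granulosus TGR (1 nM) in 50 mM phosphate, 1 mM EDTA, pH 7, with 100 µM NADPH. Enzyme was preincubated for 3 min with NADPH and inhibitor at 50 µM (from a 100 mM DMSO stock). The reaction was started with 5 mM DTNB, and TNB formation was followed at 412 nm for 3 min. Runs were in duplicate, with controls lacking enzyme and lacking inhibitor.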

[4] = test system: Nippostrongylus brasiliensis; test: Antiparasitic activity against Nippostrongylus brasiliensis L4 assessed as parasite death at 20 uM relative to control; format: functional
[5] = test system: Trypanosoma brucei brucei; test: Antitrypanosomal activity against Trypanosoma brucei brucei 427 assessed as parasite death at 30 uM after 24 hrs by PI-staining based flow cytometry analysis relative to control; format: functional
Outline: (§1)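 Bloodstream-form T. b. brucei strain 427 grown in HMI-9 with 10% FBS at 37 °C and 5% CO2. Exponential-phase parasites were seeded at 5 x 10⁵/mL and given compound from DMSO stocks, alongside 1% DMSO and nifurtimox control wells. After 24 h, aliquots were diluted into PBS with 1% glucose (pH 7.4) and propidium iodide and counted by flow cytometry (ex 488 nm). Viability (%) = 100 × cells treated / cells in DMSO control.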

[6] = test system: Trypanosoma brucei brucei; test: Antitrypanosomal activity against Trypanosoma brucei brucei 427 assessed as parasite death at 5 uM after 24 hrs by PI-staining based flow cytometry analysis relative to control; format: functional; outline: as §1

SMILES | inhibition at 100 µM (Caenorhabditis elegans) [%] | EC50 [1] [µM] | selectivity ratio [2] | EC50 (J774) [µM] | inhibition [3] [%] | Activity [4] [%] | Activity [5] [%] | Activity [6] [%]
CCOC(=O)C1=C(C(=O)OCC)C2CSC(CS1)N2Cc1ccc(Cl)cc1 (stereo not drawn) | 37 | 8 | > 25 | > 200 | 0 | 17.1 | 97.3 | 2.4
CCOC(=O)C1=C(C(=O)OCC)C2CSC(CS1)N2Cc1ccc(OC)cc1 (stereo not drawn) | 50 | 18 | > 11 | > 200 | 36 | 13.8 | 97.7 | 3
COC(=O)C1=C(C(=O)c2ccc(Cl)cc2)C2CSC(CS1)N2CCO (stereo not drawn) | 18 |  |  |  | 0 | 20.6 | 3.6 | 1.8
CCOC(=O)C1=C(C(=O)OCC)C2CSC(CS1)N2Cc1ccccc1 (stereo not drawn) | 20 | 18.9 | 10 | 200 | 0 | 5.9 | 98.8 | 3.5
CC1CS(=O)(=O)CCN1/N=C/c1ccc([N+](=O)[O-])o1 (stereo not drawn) [NIFURTIMOX] |  |  | 10 | 150 |  |  |  | 
O=C(OCc1c(-c2ccccc2)no[n+]1[O-])C1=C(C(=O)OCc2c(-c3ccccc3)no[n+]2[O-])C2CSC(CS1)N2Cc1ccccc1 (stereo not drawn) |  |  |  |  |  |  | 23.3 | 12.2
CCOC(=O)C1=C(C(=O)OCC)C2CSC(CS1)N2Cc1ccc(F)cc1 (stereo not drawn) | 26 | 17.8 | 3.6 | 64.4 | 41 | 47.6 | 99.4 | 12.7
COC(=O)C1=C(C(=O)c2ccc(Cl)cc2)C2CSC(CS1)N2Cc1ccccc1 (stereo not drawn) | 51 |  |  |  | 0 | 20.5 | 57.5 | 3.4
CCCSc1ccc2[nH]c(NC(=O)OC)nc2c1 [ALBENDAZOLE] |  |  |  |  |  | 100 |  | 
COC(=O)C1=C(C(=O)c2ccc(Cl)cc2)C2CSC(CS1)N2Cc1ccc(OC)cc1 (stereo not drawn) | 3 | 16.4 | 0.6 | 9.7 | 29 | 27.6 | 95.9 | 0
O=C(OCc1c(-c2ccccc2)no[n+]1[O-])C1=C(C(=O)c2ccc(Cl)cc2)C2CSC(CS1)N2Cc1ccccc1 (stereo not drawn) |  | 2.5 | 1.2 | 3.1 | 0 |  | 97.7 | 89.4
CCOC(=O)C1=C(C(=O)OCC)C2CSC(CS1)N2CCCC(=O)OCc1c(-c2ccccc2)no[n+]1[O-] (stereo not drawn) | 22 | 2.8 | > 71 | > 200 | 0 |  | 97.8 | 60.4
